Published values gathered from unrelated publications.
Protocols differ between the studies behind these lines.
Observed: cell growth or viability

| SMILES | cell line | technique | time | IC50 |
| --- | --- | --- | --- | --- |
| CCCCC/C=C\C/C=C\C/C=C\C/C=C\CCCC(=O)NCCO | ReNcell VM | – | 24 h | ~8000 nM |
| O=C(O)CCCc1ccc(N(CCCl)CCCl)cc1 | IOSE-144 | CCK-8 | 48 h | 16500 nM |
| C[C@H]1O[C@@H](O[C@H]2[C@@H](O)C[C@H](O[C@H]3[C@@H](O)C[C@H](O[C@H]4CC[C@@]5(C)[C@H](CC[C@@H]6[C@@H]5C[C@@H](O)[C@]5(C)[C@@H](C7=CC(=O)OC7)CC[C@]65O)C4)O[C@@H]3C)O[C@@H]2C)C[C@H](O)[C@@H]1O | ReNcell VM | imaging | 24 h | ~2020 nM |
| N[C@@H](Cc1ccc(N(CCCl)CCCl)cc1)C(=O)O | IOSE-144 | CCK-8 | 48 h | > 50000 nM |
| Cc1cccc(-n2ncc(Cl)c(Cl)c2=O)c1 | NCI-H2444 | resazurin | 96 h | 240 nM |
| CC(C)C[C@H](NC(=O)OCc1ccccc1)C(=O)N[C@@H](Cc1c[nH]c2ccccc12)C(=O)N[C@@H](CC(C)C)C(=O)C(=O)Nc1cccc(S(C)(=O)=O)c1 | RPMI-8226 | MTS | 72 h | 33.2 nM |
| Cc1cc(N(CCO)CCO)ccc1C(=O)O | ACHN | – | – | > 10 µg/mL |
| CC(C)C[C@H](NC(=O)OCc1ccccc1)C(=O)N[C@@H](CC(C)C)C(=O)N[C@@H](CC(C)C)C(=O)C(=O)Nc1cccc2cnccc12 | RPMI-8226 | MTS | 72 h | 133 nM |
| C=C(C)[C@H]1Cc2c(ccc3c2O[C@@H]2COc4cc(OC)c(OC)cc4[C@@H]2C3=O)O1 | ReNcell VM | – | 24 h | 270 nM |
| COc1ccc2[nH]cc(CCNc3nccc(Nc4cccc5c4ccn5C)n3)c2c1 | RPMI-8226 | fluorescence | 72 h | 12 nM |
| COc1cc(NC(=O)C(=O)[C@H](CC(C)C)NC(=O)[C@H](CC(C)C)NC(=O)[C@H](CC(C)C)NC(=O)c2ccc(-c3ccc(C(C)=O)cc3)o2)cc(OC)c1 | RPMI-8226 | MTS | 72 h | 36.1 nM |
| Cc1cc(N(CCO)CCO)ccc1C=O | ACHN | – | – | > 10 µg/mL |
| CCOP(=S)(OCC)Oc1nc(Cl)c(Cl)cc1Cl | ReNcell VM | – | 24 h | ~9900 nM |
| CC(=O)c1cccc(NC(=O)C(=O)[C@H](CC(C)C)NC(=O)[C@H](Cc2ccccc2)NC(=O)[C@H](CC(C)C)NC(=O)OCc2ccccc2)c1 | RPMI-8226 | MTS | 72 h | 163 nM |
